Experimental data taken from ChEMBL document CHEMBL1153955, “Indolylarylsulfones bearing natural and unnatural amino acids. Discovery of potent inhibitors of HIV-1 non-nucleoside wild type and resistant mutant strains reverse transcriptase and coxsackie B4 virus” (J Med Chem, 2009).
pEC50, pIC50: −log10 of the molar value.

How the values were obtained:
[1] = test system: Sindbis virus; assay: Antiviral activity against Sindbis virus in african green monkey Vero cells assessed as protection against virus-induced cytopathicity; type: functional, organism-based
Procedure, shortened: (§1)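 Confluent cell monolayers inoculated with 100 CCID₅₀ virus. After 1-2 h adsorption, residual virus removed and cultures incubated with varying compound concentrations. Cytopathicity scored once it reached completion in untreated infected controls. EC₅₀ = dose reducing virus-induced cytopathogenicity by 50%.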

[2] = test system: Influenza A virus H3N2; assay: Antiviral activity against influenza H3N2 virus in MDCK cells assessed as reduction of virus-induced cytopathicity by visual cytopathic effect scoring method; type: functional, organism-based
[3] = test system: Felid alphaherpesvirus 1; assay: Antiviral activity against Feline herpesvirus in feline […] cells assessed as inhibition of virus-induced cytopathicity; type: functional, organism-based
[4] = biological target: Human immunodeficiency virus type 1 reverse transcriptase (Human immunodeficiency virus 1, UniProt Q72547, Y181I); assay: Inhibition of HIV1 reverse transcriptase p66/p51 Y181I mutant; settings: read-out: IC50
Procedure, shortened: (§2)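 Substrate was 0.5 µg poly(rA)/oligo(dT) 10:1 (0.3 µM 3′-OH ends) with 10 µM [³H]dTTP, at 37 °C. Acid-precipitable radioactivity was counted on GF/C filters after TCA washes.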

[5] = test system: Coxsackievirus B4; assay: Antiviral activity against Coxsackievirus B4 in african green monkey Vero cells assessed as protection against virus-induced cytopathicity; type: functional, organism-based; settings: Enterovirus B; procedure, shortened: as §1
[6] = Cytotoxicity against MDCK cells by MTS assay; type: cell-based, Canis lupus familiaris; settings: dog
[7] = test system: Influenza A virus H3N2; assay: Antiviral activity against influenza H3N2 virus in MDCK cells assessed as reduction of virus-induced cytopathicity by MTS method; type: functional, organism-based
[8] = test system: Feline coronavirus; assay: Antiviral activity against Feline coronavirus in feline […] cells assessed as inhibition of virus-induced cytopathicity; type: functional, organism-based; settings: Alphacoronavirus 1
[9] = test system: Punta Toro virus; assay: Antiviral activity against Punta Toro virus in african green monkey Vero cells assessed as protection against virus-induced cytopathicity; type: functional, organism-based; procedure, shortened: as §1
[10] = test system: Influenza B virus; assay: Antiviral activity against influenza B virus in MDCK cells assessed as reduction of virus-induced cytopathicity by visual cytopathic effect scoring method; type: functional, organism-based
[11] = test system: Vesicular stomatitis virus; assay: Antiviral activity against VSV in human HEL cells assessed as protection against virus-induced cytopathicity; type: functional, organism-based
[12] = test system: Human immunodeficiency virus 2; assay: Antiviral activity against HIV2 ROD in human CEM cells assessed as protection against virus-induced cytopathicity after 4 days; type: functional, organism-based; settings: Human immunodeficiency virus 2, ROD, CCRF-CEM, 96 h
Procedure, shortened: (§3)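 CEM cells (~3 × 10⁵ cells/mL) infected with ~100 CCID₅₀ per mL of HIV-1 (IIIB) or HIV-2 (ROD), then seeded into wells containing compound dilutions. After 4 days at 37 °C, syncytium (giant cell) formation was examined microscopically. EC₅₀ = concentration protecting CEM cells from HIV cytopathicity by 50%.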

[13] = test system: CCRF-CEM; assay: Antiproliferative activity against human CEM cells after 3 days; type: cell-based; settings: 72 h
Procedure, shortened: (§4)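 Cells seeded at 5 × 10⁴ to 7.5 × 10⁴ cells/200 µL with or without serial compound dilutions; incubated at 37 °C for 2 days (L1210) or 3 days (Molt4/C8, CEM). Cell numbers counted with a Coulter counter. CC₅₀ = concentration reducing proliferation by 50% versus untreated controls, read from plots of cell number (% of control) against concentration. Means of at least two independent experiments.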

[14] = test system: Human respirovirus 3; assay: Antiviral activity against Parainfluenza virus type 3 in african green monkey Vero cells assessed as protection against virus-induced cytopathicity; type: functional, organism-based; settings: Human respirovirus 3, Vero; procedure, shortened: as §1
[15] = test system: Influenza B virus; assay: Antiviral activity against influenza B virus in MDCK cells assessed as reduction of virus-induced cytopathicity by MTS method; type: functional, organism-based
[16] = Antiproliferative activity against human Molt4/C8 cells after 3 days; type: cell-based; settings: MOLT-4, 72 h; procedure, shortened: as §4
[17] = test system: Respiratory syncytial virus; assay: Antiviral activity against RSV Long in human HeLa cells assessed as protection against virus-induced cytopathicity; type: functional, organism-based; procedure, shortened: as §1
[18] = biological target: Human immunodeficiency virus type 1 reverse transcriptase (Human immunodeficiency virus 1, UniProt Q72547); assay: Inhibition of HIV1 reverse transcriptase p66/p51; settings: read-out: IC50
[19] = test system: Vaccinia virus; assay: Antiviral activity against Vaccinia virus Lederle in human HEL cells assessed as protection against virus-induced cytopathicity; type: functional, organism-based; settings: Orthopoxvirus vaccinia
[20] = test system: Influenza A virus; assay: Antiviral activity against influenza H1N1 virus in MDCK cells assessed as reduction of virus-induced cytopathicity by visual cytopathic effect scoring method; type: functional, organism-based
[21] = test system: L1210; assay: Antiproliferative activity against mouse L1210 cells after 2 days; type: cell-based; settings: L1210, 48 h; procedure, shortened: as §4
[22] = biological target: Human immunodeficiency virus type 1 reverse transcriptase (Human immunodeficiency virus 1, UniProt Q72547, L100I); assay: Inhibition of HIV1 reverse transcriptase p66/p51 L100I mutant; settings: read-out: IC50; procedure, shortened: as §2
[23] = Cytotoxicity against feline CRFK cells by MTS assay; type: cell-based, Felis catus; settings: cat
[24] = test system: Human alphaherpesvirus 2; assay: Antiviral activity against HSV2 G in human HEL cells assessed as protection against virus-induced cytopathicity; type: functional, organism-based; settings: Human alphaherpesvirus 2, strain G; procedure, shortened: as §1
[25] = test system: Coxsackievirus B4; assay: Antiviral activity against Coxsackievirus B4 in human HeLa cells assessed as protection against virus-induced cytopathicity; type: functional, organism-based; settings: Enterovirus B; procedure, shortened: as §1
[26] = test system: Human alphaherpesvirus 1; assay: Antiviral activity against thymidine kinase deficient and acyclovir resistant HSV1 KOS in human HEL cells assessed as protection against virus-induced cytopathicity; type: functional, organism-based; settings: Human alphaherpesvirus 1, KOS
[27] = Cytotoxicity against human HEL cells assessed as drug level causing microscopically detectable alteration of normal cell morphology after 3 days; type: cell-based
[28] = test system: Influenza A virus; assay: Antiviral activity against influenza H1N1 virus in MDCK cells assessed as reduction of virus-induced cytopathicity by MTS method; type: functional, organism-based; settings: Influenza A virus, H1N1, MDCK
[29] = Cytotoxicity against human HeLa cells assessed as drug level causing microscopically detectable alteration of normal cell morphology after 3 days; type: cell-based
Procedure, shortened: (§5)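 Serial compound dilutions added to confluent HeLa or Vero monolayers. MCC = minimum concentration causing microscopically detectable alteration of cell morphology after 3 days of incubation.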

[30] = biological target: Human immunodeficiency virus type 1 reverse transcriptase (Human immunodeficiency virus 1, UniProt Q72547, K103N); assay: Inhibition of HIV1 reverse transcriptase p66/p51 K103N mutant; settings: read-out: IC50; procedure, shortened: as §2
[31] = test system: Human immunodeficiency virus 1; assay: Antiviral activity against HIV1 3B in human CEM cells assessed as protection against virus-induced cytopathicity after 4 days; type: functional, organism-based; settings: Human immunodeficiency virus 1, 3B, CCRF-CEM, 96 h; procedure, shortened: as §3
[32] = Cytotoxicity against african green monkey Vero cells assessed as drug level causing microscopically detectable alteration of normal cell morphology after 3 days; type: cell-based; settings: chlorocebus sabaeus; procedure, shortened: as §5
[33] = test system: Mammalian orthoreovirus 1; assay: Antiviral activity against Reovirus 1 in african green monkey Vero cells assessed as protection against virus-induced cytopathicity; type: functional, organism-based; settings: Mammalian orthoreovirus 1, Vero; procedure, shortened: as §1
[34] = test system: Human alphaherpesvirus 1; assay: Antiviral activity against HSV1 KOS in human HEL cells assessed as protection against virus-induced cytopathicity; type: functional, organism-based; settings: Human alphaherpesvirus 1, KOS
[35] = Cytotoxicity against MDCK cells assessed as drug level causing microscopically detectable alteration of normal cell morphology; type: cell-based, Canis lupus familiaris; settings: dog
[36] = test system: Vesicular stomatitis virus; assay: Antiviral activity against VSV in human HeLa cells assessed as protection against virus-induced cytopathicity; type: functional, organism-based

SMILES	pEC50 [1]	pEC50 [2]	pEC50 [3]	pIC50 [4]	pEC50 [5]	CC50 [6]	pEC50 [7]	pEC50 [8]	pEC50 [9]	pEC50 [10]	pEC50 [11]	pEC50 [12]	pIC50 [13]	pEC50 [14]	pEC50 [15]	pIC50 [16]	pEC50 [17]	pIC50 [18]	pEC50 [19]	pEC50 [20]	other results
Cc1cc(C)cc(S(=O)(=O)c2c(C(=O)NCCC(N)=O)[nH]c3ccc([N+](=O)[O-])cc23)c1	< 4.00	< 4.70	< 4.00	5.26	< 4.00	> 100 µM	< 4.70	< 4.00	< 4.00	< 4.70	< 4.70	< 5.00	≤ 3.30	< 4.00	< 4.70	< 3.30	< 4.00	7.57	< 4.70	< 4.70	pIC50 [21]: < 3.30; pIC50 [22]: 6.69; CC50 [23]: > 100 µM; pEC50 [24]: < 4.70; pEC50 [25]: < 4.00; pEC50 [26]: < 4.70; MCC at 72 h [27]: ≥ 20 µM; pEC50 [28]: < 4.70; MCC at 72 h [29]: > 100 µM; pIC50 [30]: 6.32; pEC50 [31]: 8.80; MCC at 72 h [32]: > 100 µM; pEC50 [33]: < 4.00; pEC50 [34]: < 4.70; MCC [35]: 100 µM; pEC50 [36]: < 4.00
Cc1cc(C)cc(S(=O)(=O)c2c(C(=O)NC(C)CS(N)(=O)=O)[nH]c3ccc(Br)cc23)c1 (stereo not drawn)	< 4.70	< 3.10	< 4.70	5.07	4.80	1.9 µM	< 3.10	< 4.70	< 4.70	< 3.10	< 5.40	< 5.00	4.92	< 4.70	< 3.10	5.03	≤ 5.40	8.52	< 5.40	< 3.10	pIC50 [21]: 4.96; pIC50 [22]: 6.90; CC50 [23]: 53 µM; pEC50 [24]: < 5.40; pEC50 [25]: 5.52; pEC50 [26]: < 5.40; MCC at 72 h [27]: 20 µM; pEC50 [28]: < 3.10; MCC at 72 h [29]: 20 µM; pIC50 [30]: 5.88; pEC50 [31]: 8.64; MCC at 72 h [32]: ≥ 20 µM; pEC50 [33]: < 4.70; pEC50 [34]: < 5.40; MCC [35]: 4 µM; pEC50 [36]: < 5.40
Cc1cc(C)cc(S(=O)(=O)c2c(C(=O)NCCC(N)=O)[nH]c3ccc(Br)cc23)c1	< 4.70	< 5.40	< 5.40	5.07	4.80	8.5 µM	< 5.40	< 5.40	< 4.70	< 5.40	< 5.40	4.64	4.44	< 4.70	< 5.40	4.60	≤ 4.70	7.07	< 5.40	< 5.40	pIC50 [21]: 4.34; pIC50 [22]: 6.77; CC50 [23]: 15.6 µM; pEC50 [24]: < 5.40; pEC50 [25]: 4.96; pEC50 [26]: < 5.40; MCC at 72 h [27]: 20 µM; pEC50 [28]: < 5.40; MCC at 72 h [29]: ≥ 20 µM; pIC50 [30]: 6.38; pEC50 [31]: 8.96; MCC at 72 h [32]: 100 µM; pEC50 [33]: < 4.70; pEC50 [34]: < 5.40; MCC [35]: 20 µM; pEC50 [36]: < 4.70
